Experimental data reported in ChEMBL document CHEMBL1153870, “Synthesis of glycose carbamides and evaluation of the induction of erythroid differentiation of human erythroleukemic K562 cells” (Eur J Med Chem, 2009).

Assays:
K562 [1] = assay: Antiproliferative activity against human K562 cells; type: functional, cell-based
In short: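 K562 cells were seeded at 30,000 cells/mL in medium with 10% FBS, penicillin and streptomycin. They were cultured with or without test compounds at the indicated concentrations. Cell number per mL was counted with a Coulter counter on different days after culture set-up.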

K562 [2] = assay: Induction of erythroid differentiation in human K562 cells assessed as benzidine-positive cells after 6 days; type: functional; design: concentration or dose not given beside the values
In short: (§1)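 K562 cells were seeded at 30,000 cells/mL in medium with 10% FBS and antibiotics, then exposed to compounds at the indicated concentrations for a 6-day induction period. Hemoglobin-containing cells were scored by benzidine staining and expressed as % benzidine-positive cells. Values are mean ± SD of three independent experiments.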

K562 [3] = assay: Induction of erythroid differentiation in human K562 cells assessed as benzidine-positive cells at 0.5 mM after 6 days; type: functional; in short: as §1
K562 [4] = assay: Induction of erythroid differentiation in human K562 cells assessed as benzidine-positive cells at 20 mM after 6 days; type: functional; in short: as §1
K562 [5] = assay: Induction of erythroid differentiation in human K562 cells assessed as benzidine-positive cells at 0.75 mM after 6 days; type: functional
In short: (§2)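 Erythroid induction was measured with compound combined with a sub-optimal concentration of ara-C. K562 cells were seeded at 30,000 cells/mL in medium with 10% FBS and antibiotics and co-treated for 6 days. Read-out was % benzidine-positive (hemoglobin-containing) cells, given as mean ± SD of three independent experiments.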

K562 [6] = assay: Induction of erythroid differentiation in human K562 cells assessed as benzidine-positive cells at 8 mM after 6 days; type: functional; in short: as §2
K562 [7] = assay: Induction of erythroid differentiation in human K562 cells assessed as benzidine-positive cells at 0.1 mM after 6 days; type: functional; in short: as §1
K562 [8] = assay: Induction of erythroid differentiation in human K562 cells assessed as benzidine-positive cells at 1 mM after 6 days; type: functional; in short: as §1
K562 [9] = assay: Induction of erythroid differentiation in human K562 cells assessed as benzidine-positive cells at 5 mM after 6 days; type: functional; in short: as §1
K562 [10] = assay: Induction of erythroid differentiation in human K562 cells assessed as benzidine-positive cells at 500 mM after 6 days; type: functional; details: in the assay text read “500 nM” for “500 mM”; in short: as §1

Row | SMILES | IC50 (K562 [1]) [µM] | Activity (K562 [2]) [%] | also measured
1 | CCCC(=O)N[C@@H]1[C@H]2OC(C)(C)O[C@H]2O[C@@H]1[C@H](O)CO | 500 | 20 | Activity (K562 [3]): 35%
2 | COc1ccc(C(=O)N[C@H]2[C@H]3OC(C)(C)O[C@H]3O[C@@H]2[C@H](O)CO)cc1 | 2500 | 24 | 
3 | CC#CC(=O)N[C@@H]1[C@H]2OC(C)(C)O[C@H]2O[C@@H]1[C@H]1COC(C)(C)O1 | 500 | 19 | 
4 | CC(C)CC(=O)N[C@@H]1[C@H]2OC(C)(C)O[C@H]2O[C@@H]1[C@H](O)CO | 5000 | 25 | 
5 | CCCCCC(=O)N[C@@H]1[C@H]2OC(C)(C)O[C@H]2O[C@@H]1[C@H](O)CO | 10000 | 28 | 
6 | CC1(C)O[C@H]2O[C@H]([C@H]3COC(C)(C)O3)[C@@H](NC(=O)C3CCCC3)[C@H]2O1 | 1000 | 21 | 
7 | CC1(C)O[C@H]2O[C@H]([C@H](O)CO)[C@@H](NC(=O)C(C)(C)C)[C@H]2O1 | 20000 | 25 | Activity (K562 [4]): 40%
8 | CC1(C)O[C@H]2O[C@H]([C@H]3COC(C)(C)O3)[C@@H](NC(=O)CCc3ccccc3)[C@H]2O1 |  |  | Activity (K562 [5]): 49%
9 | COc1ccc(OC)c(CC(=O)N[C@H]2[C@H]3OC(C)(C)O[C@H]3O[C@@H]2[C@H]2COC(C)(C)O2)c1 |  |  | Activity (K562 [3]): 50%
10 | CC(C)C(=O)N[C@H]1[C@H]2OC(C)(C)O[C@H]2O[C@@H]1[C@H](O)CO |  |  | Activity (K562 [6]): 66%
11 | CO[C@@H]1O[C@H](CNC(=O)C2CC2)[C@@H]2OC(C)(C)O[C@@H]2[C@H]1O | 250 | 27 | 
12 | CCC(=O)N[C@@H]1[C@H]2OC(C)(C)O[C@H]2O[C@@H]1[C@H](O)CO | 30000 | 20 | 
13 | CCCCC(=O)N[C@@H]1[C@H]2OC(C)(C)O[C@H]2O[C@@H]1[C@H](O)CO | 5000 | 18 | 
14 | CCC(=O)N[C@H]1[C@H]2OC(C)(C)O[C@H]2O[C@@H]1[C@H]1COC(C)(C)O1 | 7500 | 19 | 
15 | CC(C)(C)CC(=O)N[C@@H]1[C@H]2OC(C)(C)O[C@H]2O[C@@H]1[C@H](O)CO | 5000 | 15 | 
16 | CCCC(=O)N[C@H]1[C@H]2OC(C)(C)O[C@H]2O[C@@H]1[C@H](O)CO | 20000 | 20 | Activity (K562 [4]): 40%
17 | CC1(C)O[C@H]2O[C@H]([C@H](O)CO)[C@@H](NC(=O)c3ccc(-c4ccccc4)cc3)[C@H]2O1 |  |  | Activity (K562 [7]): 33%
18 | COc1cccc(CC(=O)N[C@H]2[C@H]3OC(C)(C)O[C@H]3O[C@@H]2[C@H]2COC(C)(C)O2)c1 |  |  | Activity (K562 [8]): 43%
19 | CC1(C)O[C@H]2O[C@H]([C@H](O)CO)[C@H](NC(=O)C(C)(C)C)[C@H]2O1 |  |  | Activity (K562 [9]): 68%
20 | CCCC(=O)NC[C@H]1O[C@H](OC)[C@H](O)[C@H]2OC(C)(C)O[C@H]21 | 100 | 18 | 
21 | CCCC(=O)O [BUTYRIC ACID] | 2000 | 32.5 | 
22 | Nc1ccn([C@@H]2O[C@H](CO)[C@@H](O)[C@@H]2O)c(=O)n1 [CYTARABINE] |  | 78 | Activity (K562 [10]): 22%
23 | CO[C@H](C(=O)[C@@H](O)[C@@H](C)O)[C@@H]1Cc2cc3cc(O[C@H]4C[C@@H](O[C@@H]5C[C@@H](O)[C@H](O)[C@@H](C)O5)[C@H](O)[C@@H](C)O4)c(C)c(O)c3c(O)c2C(=O)[C@H]1O[C@H]1C[C@@H](O[C@@H]2C[C@@H](O)[C@@H](O[C@@H]3C[C@](C)(O)[C@H](O)[C@@H](C)O3)[C@@H](C)O2)[C@H](O)[C@@H](C)O1 [PLICAMYCIN] | 0.1 | 86 | 
24 | CO[C@H]1C[C@@H]2CC[C@@H](C)[C@@](O)(O2)C(=O)C(=O)N2CCCC[C@H]2C(=O)O[C@H]([C@H](C)C[C@@H]2CC[C@@H](O)[C@H](OC)C2)CC(=O)[C@H](C)/C=C(\C)[C@@H](O)[C@@H](OC)C(=O)[C@H](C)C[C@H](C)/C=C/C=C/C=C/1C [SIROLIMUS] | 1000 | 75.5 | 
